According to ChEMBL document CHEMBL1136376, “Identification of 2-aminobenzimidazole dimers as antibacterial agents” (2003):
In brackets after ≈: the same amount, converted by molar mass.

test system: Escherichia coli; test: Antibacterial activity against Escherichia coli; assay type: functional
Method in brief: (§1)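 Broth microdilution MIC run in duplicate. Overnight culture grown in appropriate medium was added to compound in 0.5% DMSO in water, giving about 10²–10³ CFU/well. Growth relative to a compound-free well was read as A595 after 20–24 h at 37 °C. MIC was reported as a range: complete inhibition at the upper concentration, viable cells at the lower. Strains: E. faecalis ATCC 29212, E. coli ATCC 25922, S. aureus ATCC 13709.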

**Q.** `CN(CCNc1nc2cc(Cl)c(Cl)cc2[nH]1)CCNc1nc2cc(Cl)c(Cl)cc2[nH]1` was tested. Which MIC did it give?
**A.** 25 µM (≈ 12.2 µg/mL)

**Q.** Which MIC does the source give for `CN(CCCn1c(N)nc2cc(C(F)(F)F)ccc21)CCCn1c(N)nc2cc(C(F)(F)F)ccc21` here?
**A.** 25 µM (≈ 12.8 µg/mL)

**Q.** `COC(=O)c1ccc2c(c1)nc(N)n2CCCN(C)CCCn1c(N)nc2cc(C(=O)OC)ccc21` was tested. Which MIC did it give?
**A.** > 100 µM

**Q.** For `COc1ccc2nc(N)n(CCCN(C)CCCn3c(N)nc4ccc(OC)cc43)c2c1`, which MIC is on record?
**A.** > 100 µM

**Q.** How did the MIC turn out when `CN(CCCn1cnc2cc(Cl)c(Cl)cc21)CCCn1cnc2cc(Cl)c(Cl)cc21` was run?
**A.** 100 µM (≈ 48.5 µg/mL)

**Q.** Which MIC does the source give for `CN(CCCNc1nc2cc(Cl)c(Cl)cc2[nH]1)CCCNc1nc2cc(Cl)c(Cl)cc2[nH]1` here?
**A.** 12 µM (≈ 6.18 µg/mL)

**Q.** Which MIC does the source give for `CN(CCCn1c(N)nc2cc(Br)ccc21)CCCn1c(N)nc2cc(Br)ccc21` here?
**A.** > 100 µM

**Q.** With `CN(CCCn1c(N)nc2cc(Cl)c(Cl)cc21)CCCn1c(N)nc2cc(Cl)c(Cl)cc21` as the compound, how does the MIC read?
**A.** 6 µM (≈ 3.09 µg/mL)

**Q.** With `CN(CCn1c(N)nc2cc(Cl)c(Cl)cc21)CCn1c(N)nc2cc(Cl)c(Cl)cc21` as the compound, how does the MIC read?
**A.** 6 µM (≈ 2.92 µg/mL)

**Q.** Which MIC does the source give for `Nc1nc2cc(Cl)c(Cl)cc2n1CCCCCCCn1c(N)nc2cc(Cl)c(Cl)cc21` here?
**A.** > 100 µM

**Q.** `Cc1ccc2nc(N)n(CCCN(C)CCCn3c(N)nc4ccc(C)cc43)c2c1` was tested. Which MIC did it give?
**A.** > 100 µM

**Q.** With `CN(CCCn1c(N)nc2cc(C#N)ccc21)CCCn1c(N)nc2cc(C#N)ccc21` as the compound, how does the MIC read?
**A.** > 100 µM

**Q.** With `CN(CCCn1c(N)nc2cc(Cl)ccc21)CCCn1c(N)nc2cc(Cl)ccc21` as the compound, how does the MIC read?
**A.** 50 µM (≈ 22.3 µg/mL)

**Q.** With `CN(CCCn1c(N)nc2ccccc21)CCCn1c(N)nc2ccccc21` as the compound, how does the MIC read?
**A.** 100 µM (≈ 37.7 µg/mL)

**Q.** How did the MIC turn out when `Nc1nc2cc(Cl)c(Cl)cc2n1CCCOCCCn1c(N)nc2cc(Cl)c(Cl)cc21` was run?
**A.** > 100 µM

test system: Enterococcus faecalis; test: Antibacterial activity against Enterococcus faecalis; assay type: functional; method in brief: as §1

**Q.** Which MIC does the source give for `CN(CCNc1nc2cc(Cl)c(Cl)cc2[nH]1)CCNc1nc2cc(Cl)c(Cl)cc2[nH]1` here?
**A.** 1.5 µM (≈ 0.731 µg/mL)

**Q.** `CN(CCCn1c(N)nc2cc(C(F)(F)F)ccc21)CCCn1c(N)nc2cc(C(F)(F)F)ccc21` was tested. Which MIC did it give?
**A.** 25 µM (≈ 12.8 µg/mL)

**Q.** How did the MIC turn out when `CN(CCCNc1nc2cc(Cl)c(Cl)cc2[nH]1)CCCNc1nc2cc(Cl)c(Cl)cc2[nH]1` was run?
**A.** 6 µM (≈ 3.09 µg/mL)

**Q.** With `CN(CCCn1c(N)nc2cc(Cl)c(Cl)cc21)CCCn1c(N)nc2cc(Cl)c(Cl)cc21` as the compound, how does the MIC read?
**A.** 6 µM (≈ 3.09 µg/mL)

**Q.** Which MIC does the source give for `CN(CCCn1c(N)nc2cc(Cl)ccc21)CCCn1c(N)nc2cc(Cl)ccc21` here?
**A.** 50 µM (≈ 22.3 µg/mL)

test system: Streptococcus pyogenes; test: Antibacterial activity against Streptococcus pyogenes; assay type: functional

**Q.** `CN(CCNc1nc2cc(Cl)c(Cl)cc2[nH]1)CCNc1nc2cc(Cl)c(Cl)cc2[nH]1` was tested. Which MIC did it give?
**A.** 6 µM (≈ 2.92 µg/mL)

**Q.** For `CN(CCCn1c(N)nc2cc(C(F)(F)F)ccc21)CCCn1c(N)nc2cc(C(F)(F)F)ccc21`, which MIC is on record?
**A.** 25 µM (≈ 12.8 µg/mL)

**Q.** `CN(CCCNc1nc2cc(Cl)c(Cl)cc2[nH]1)CCCNc1nc2cc(Cl)c(Cl)cc2[nH]1` was tested. Which MIC did it give?
**A.** 6 µM (≈ 3.09 µg/mL)

**Q.** Which MIC does the source give for `CN(CCCn1c(N)nc2cc(Cl)c(Cl)cc21)CCCn1c(N)nc2cc(Cl)c(Cl)cc21` here?
**A.** 6 µM (≈ 3.09 µg/mL)

**Q.** `CN(CCCn1c(N)nc2cc(Cl)ccc21)CCCn1c(N)nc2cc(Cl)ccc21` was tested. Which MIC did it give?
**A.** 50 µM (≈ 22.3 µg/mL)

test system: Staphylococcus aureus; test: Antibacterial activity against Staphylococcus aureus; assay type: functional; method in brief: as §1

**Q.** For `CN(CCNc1nc2cc(Cl)c(Cl)cc2[nH]1)CCNc1nc2cc(Cl)c(Cl)cc2[nH]1`, which MIC is on record?
**A.** 12 µM (≈ 5.85 µg/mL)

**Q.** With `CN(CCCn1c(N)nc2cc(C(F)(F)F)ccc21)CCCn1c(N)nc2cc(C(F)(F)F)ccc21` as the compound, how does the MIC read?
**A.** 50 µM (≈ 25.7 µg/mL)

**Q.** With `COC(=O)c1ccc2c(c1)nc(N)n2CCCN(C)CCCn1c(N)nc2cc(C(=O)OC)ccc21` as the compound, how does the MIC read?
**A.** > 100 µM

**Q.** How did the MIC turn out when `COc1ccc2nc(N)n(CCCN(C)CCCn3c(N)nc4ccc(OC)cc43)c2c1` was run?
**A.** > 100 µM

**Q.** Which MIC does the source give for `CN(CCCn1cnc2cc(Cl)c(Cl)cc21)CCCn1cnc2cc(Cl)c(Cl)cc21` here?
**A.** 50 µM (≈ 24.3 µg/mL)

**Q.** For `CN(CCCNc1nc2cc(Cl)c(Cl)cc2[nH]1)CCCNc1nc2cc(Cl)c(Cl)cc2[nH]1`, which MIC is on record?
**A.** 6 µM (≈ 3.09 µg/mL)

**Q.** `CN(CCCn1c(N)nc2cc(Br)ccc21)CCCn1c(N)nc2cc(Br)ccc21` was tested. Which MIC did it give?
**A.** > 100 µM

**Q.** Which MIC does the source give for `CN(CCCn1c(N)nc2cc(Cl)c(Cl)cc21)CCCn1c(N)nc2cc(Cl)c(Cl)cc21` here?
**A.** 12 µM (≈ 6.18 µg/mL)

**Q.** For `CN(CCn1c(N)nc2cc(Cl)c(Cl)cc21)CCn1c(N)nc2cc(Cl)c(Cl)cc21`, which MIC is on record?
**A.** 12 µM (≈ 5.85 µg/mL)

**Q.** How did the MIC turn out when `Nc1nc2cc(Cl)c(Cl)cc2n1CCCCCCCn1c(N)nc2cc(Cl)c(Cl)cc21` was run?
**A.** > 100 µM

**Q.** Which MIC does the source give for `Cc1ccc2nc(N)n(CCCN(C)CCCn3c(N)nc4ccc(C)cc43)c2c1` here?
**A.** > 100 µM

**Q.** How did the MIC turn out when `CN(CCCn1c(N)nc2cc(C#N)ccc21)CCCn1c(N)nc2cc(C#N)ccc21` was run?
**A.** > 100 µM

**Q.** With `CN(CCCn1c(N)nc2cc(Cl)ccc21)CCCn1c(N)nc2cc(Cl)ccc21` as the compound, how does the MIC read?
**A.** 50 µM (≈ 22.3 µg/mL)

**Q.** For `CN(CCCn1c(N)nc2ccccc21)CCCn1c(N)nc2ccccc21`, which MIC is on record?
**A.** 100 µM (≈ 37.7 µg/mL)

**Q.** Which MIC does the source give for `Nc1nc2cc(Cl)c(Cl)cc2n1CCCOCCCn1c(N)nc2cc(Cl)c(Cl)cc21` here?
**A.** > 100 µM
